The values below come from ChEMBL document CHEMBL1255352, “Polyclonal population structure of Streptococcus pneumoniae isolates in Spain carrying mef and mef plus erm(B)” (2008).

For test [1], the system named is Streptococcus pneumoniae. Nature of the test: Antibacterial activity against erm(B) and mef(E)-positive Streptococcus pneumoniae isolate CC-6B by broth microdilution method. In general terms: Broth dilution looks for growth in wells or tubes with falling amounts of substance.
Test [2] has as its system Streptococcus pneumoniae. Nature of the test: Antibacterial activity against erm(B) and mef(E)-positive Streptococcus pneumoniae isolate Spain 6B by broth microdilution method. Type of test: functional. Summed up: (§1)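 MICs by broth microdilution following CLSI guidelines, incubated at 35°C in ambient air. S. pneumoniae ATCC 49619 served as reference strain in each run. CLSI breakpoints applied. Isolates typed for mef(A)/mef(E) by PCR and by MLST.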

Test [3] has as its system Streptococcus pneumoniae. Briefly: Antibacterial activity against mef and erm(B) positive Streptococcus pneumoniae isolates by broth microdilution method. The class given is functional. In outline:
(§2)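 Broth microdilution MICs per CLSI guidelines. Agents tested were penicillin G, cefotaxime, erythromycin, clindamycin, telithromycin, tetracycline and levofloxacin. Plates were incubated at 35°C in ambient air. S. pneumoniae ATCC 49619 served as the reference strain in each run.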

Test [4] deals with Streptococcus pneumoniae. Briefly: Antibacterial activity against mef(E)-positive Streptococcus pneumoniae isolate Spain 9V-3 by broth microdilution method. Type of test: functional. In outline:
as §2

Test [5] deals with Streptococcus pneumoniae. Nature of the test: Antibacterial activity against mef-positive Streptococcus pneumoniae isolates by broth microdilution method. Type of test: functional. In outline: as §2
Test [6] deals with Streptococcus pneumoniae. Nature of the test: Antibacterial activity against erm(B) and mef(E)-positive Streptococcus pneumoniae isolate Sweden 15A-25 by broth microdilution method. The class given is functional. Summed up: as §1
Test [7] relates to Streptococcus pneumoniae. Briefly: Antibacterial activity against mef and erm(B) positive Streptococcus pneumoniae isolates assessed as resistance incidence by broth microdilution method. Type of test: functional. In outline: (§3)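 Clinical isolates were tested by CLSI broth microdilution against penicillin G, cefotaxime, erythromycin, clindamycin, telithromycin, tetracycline and levofloxacin, incubated at 35°C in ambient air, with ATCC 49619 as the control in each run. Isolates were classed as resistant using CLSI breakpoints.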

Test [8] concerns Streptococcus pneumoniae. Nature of the test: Antibacterial activity against mef-positive Streptococcus pneumoniae isolates assessed as resistance incidence by broth microdilution method. The class given is functional. Summed up: as §3

Converted amounts (≈) assume the structure as drawn.

For orientation: MIC means the smallest concentration in the dilution series that meets the test's criterion for growth inhibition. As usually defined, the MIC50 is an inhibitory concentration at the 50% level, which refers to growth in some studies and to a panel of isolates in others. A word on the MIC90: it is an inhibitory concentration at the 90% level, which refers to growth in some studies and to a panel of isolates in others. High values mean lower susceptibility, low ones higher susceptibility. Turning to `CC[C@H]1OC(=O)[C@H](C)C(=O)[C@H](C)[C@@H](O[C@@H]2O[C@H](C)C[C@H](N(C)C)[C@H]2O)[C@](C)(OC)C[C@@H](C)C(=O)[C@H](C)[C@H]2N(CCCCn3cnc(-c4cccnc4)c3)C(=O)O[C@]12C` [TELITHROMYCIN], the MIC in test [1] is under 0.01 µg/mL; in test [2], 0.08 µg/mL (≈ 0.0985 µM); in test [4], 0.05 µg/mL (≈ 0.0616 µM); in test [6] it was 0.008 µg/mL (≈ 0.00985 µM). The MIC50 is 0.06 µg/mL (≈ 0.0739 µM) in test [3] and 0.12 µg/mL (≈ 0.148 µM) in test [5]. In addition, the MIC90 was 0.25 µg/mL (≈ 0.308 µM) in test [3] and 0.5 µg/mL (≈ 0.616 µM) in test [5].
In the case of `CCC[C@@H]1C[C@@H](C(=O)N[C@@H]([C@H]2O[C@H](SC)[C@H](O)[C@@H](O)[C@H]2O)[C@H](C)Cl)N(C)C1` [CLINDAMYCIN], the MIC in test [1] is 32 µg/mL (≈ 75.3 µM); in test [2], at least 64 µg/mL; in test [4], 0.03 µg/mL (≈ 0.0706 µM); in test [6], at least 64 µg/mL. Further, the MIC50 in test [3] was determined as 64 µg/mL (≈ 151 µM); in test [5], 0.03 µg/mL (≈ 0.0706 µM). The values for the MIC90 in test [3] and in test [5] were over 64 µg/mL and 0.25 µg/mL (≈ 0.588 µM), respectively. The Activity in test [7] is on record as 62.2%; in test [8], 0%.
On to `CC1(C)S[C@@H]2[C@H](NC(=O)Cc3ccccc3)C(=O)N2[C@H]1C(=O)O` [PENICILLIN G], for which the MIC in test [1] is 0.12 µg/mL (≈ 0.359 µM); in test [2], 4 µg/mL (≈ 12 µM); in test [4], 0.12 µg/mL (≈ 0.359 µM); in test [6] it was 0.12 µg/mL (≈ 0.359 µM). The MIC50 worked out at 1 µg/mL (≈ 2.99 µM) in test [3] and 0.03 µg/mL (≈ 0.0897 µM) in test [5]. The MIC90 in test [3] was determined as 4 µg/mL (≈ 12 µM); in test [5] it was 1 µg/mL (≈ 2.99 µM). The results for the Activity in test [7] and in test [8] were 46.7% and 35.5%, respectively.
For the compound `CO/N=C(\C(=O)N[C@@H]1C(=O)N2C(C(=O)O)=C(COC(C)=O)CS[C@H]12)c1csc(N)n1` [CEFOTAXIME], the MIC in test [1] was 0.12 µg/mL (≈ 0.263 µM); in test [2] it was 1 µg/mL (≈ 2.2 µM); in test [4] it was 0.06 µg/mL (≈ 0.132 µM); in test [6] it was 0.06 µg/mL (≈ 0.132 µM). The MIC50 in test [3] turned out to be 0.5 µg/mL (≈ 1.1 µM); in test [5], 0.01 µg/mL (≈ 0.022 µM). For the same compound, the MIC90 in test [3] was determined as 2 µg/mL (≈ 4.39 µM); in test [5], 0.25 µg/mL (≈ 0.549 µM). Also, the Activity in test [7] is reported as 4.4%; in test [8] it was 17.7%.
As for `C[C@H]1COc2c(N3CCN(C)CC3)c(F)cc3c(=O)c(C(=O)O)cn1c23.C[C@H]1COc2c(N3CCN(C)CC3)c(F)cc3c(=O)c(C(=O)O)cn1c23.O` [LEVOFLOXACIN], in test [3], the MIC50 was found to be 1 µg/mL and the MIC90 came out at 1 µg/mL. In test [5], this compound returned an MIC50 of 1 µg/mL and an MIC90 of 1 µg/mL.
For the compound `CN(C)[C@@H]1C(O)=C(C(N)=O)C(=O)[C@@]2(O)C(O)=C3C(=O)c4c(O)cccc4[C@@](C)(O)[C@H]3C[C@@H]12` [TETRACYCLINE], the minimal inhibitory concentration (MIC) is 4 µg/mL (≈ 9 µM) in test [1], at least 64 µg/mL in test [2], 0.5 µg/mL (≈ 1.13 µM) in test [4] and at least 64 µg/mL in test [6]. Besides, the MIC50 in test [3] was 16 µg/mL (≈ 36 µM); in test [5], 1 µg/mL (≈ 2.25 µM). For the same compound, the MIC90 in test [3] is over 32 µg/mL; in test [5], 4 µg/mL (≈ 9 µM). In addition, the Activity in test [7] came to 55.5%; in test [8], 13.3%.
Take `CC[C@H]1OC(=O)[C@H](C)[C@@H](O[C@H]2C[C@@](C)(OC)[C@@H](O)[C@H](C)O2)[C@H](C)[C@@H](O[C@@H]2O[C@H](C)C[C@H](N(C)C)[C@H]2O)[C@](C)(O)C[C@@H](C)C(=O)[C@H](C)[C@@H](O)[C@]1(C)O` [ERYTHROMYCIN]: the minimum inhibitory concentration (MIC) is 32 µg/mL (≈ 43.6 µM) in test [1], at least 64 µg/mL in test [2], 0.5 µg/mL (≈ 0.681 µM) in test [4] and at least 64 µg/mL in test [6]. For the same compound, the MIC50 in test [3] was determined as 64 µg/mL (≈ 87.2 µM); in test [5], 4 µg/mL (≈ 5.45 µM). For the same compound, the MIC90 in test [3] was over 64 µg/mL; in test [5] it was 16 µg/mL (≈ 21.8 µM).
